In the RNAGym collection of RNA variant scans (doi:10.1002/anie.201605470) one finds self-cleavage data, which are given here for 49 variants.

The chains are these.
B1: Osa-1-4 twister ribozyme (parent)
chain: CCGCCUAACACUGCCAAUGCCGGUCCCAAGCCCGGAUAAAAGUGGAGGGGGCGG

In this series the parent is B1. Description: self-cleavage, relative activity (ratio to wild type); higher = more cleavage; co-transcriptional. In outline: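 A DNA template was synthesised for a 54-nucleotide twister ribozyme from Oryza sativa, with 97 % wild-type base and 1 % of each other base at each of the 48 positions downstream of the cleavage site. The ribozyme cleaved itself co-transcriptionally during 2 h of in vitro transcription at 37 °C. Reverse transcription with a template-switching oligonucleotide, PCR amplification and deep sequencing followed, and cleavage status came from reads with or without upstream sequence. Relative activity is the fraction cleaved normalised to wild type.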
Regarding CCGCCUCACACUGCCAAUGCCGGUCCCAAGUCCGGAUAAAAGUGGAGGGGGCGG, the self-cleavage came out at 0.05.

Regarding CCGCCUCACACUGCCAAUGCCGGUCCCAAGACCGGAUAAAAGUGGAGGGGGCGG, the self-cleavage turned out to be 0.01.

For the variant CCGCCUCACACUGCCAAUGCCGGUCCCAAGGCCGGAUAAAAGUGGAGGGGGCGG, the self-cleavage was 0.02.

As for CCGCCUCAUACUGCCAAUGCCGGUCCCAAGCCCGGAUAAAAGUGGAGGGGGCGG, the self-cleavage was determined as 0.02.

Take CCGCCUCAAACUGCCAAUGCCGGUCCCAAGCCCGGAUAAAAGUGGAGGGGGCGG: the self-cleavage came to 0.09.

For CCGCCUCAGACUGCCAAUGCCGGUCCCAAGCCCGGAUAAAAGUGGAGGGGGCGG, the self-cleavage worked out at 0.04.

For CCGCCUCACAAUGCCAAUGCCGGUCCCAAGCCCGGAUAAAAGUGGAGGGGGCGG, the self-cleavage came out at 0.06.

In the case of CCGCCUCACAUUGCCAAUGCCGGUCCCAAGCCCGGAUAAAAGUGGAGGGGGCGG, the self-cleavage amounted to 0.05.

For CCGCCUCACAGUGCCAAUGCCGGUCCCAAGCCCGGAUAAAAGUGGAGGGGGCGG, the self-cleavage was determined as 0.04.

CCGCCUCACACUGCCAAUGCCGGUCCCAAGCCCGGAUAAAAGUGGAGGGGGGGG: the self-cleavage was found to be 0.07.

In the case of CCGCCUCACACUGCCAAUGCCGGUCCCAAGCCCGGAUAAAAGUGGAGGGGGAGG, the self-cleavage was determined as 0.06.

As for CCGCCUCACACUGCCAAUGCCGGUCCCAAGCCCGGAUAAAAGUGGAGGGGGUGG, the self-cleavage was determined as 0.06.

Turning to CCGCCUCACACUGGCAAUGCCGGUCCCAAGCCCGGAUAAAAGUGGAGGGGGCGG, the self-cleavage stood at 0.03.

With CCGCCUCACACUGUCAAUGCCGGUCCCAAGCCCGGAUAAAAGUGGAGGGGGCGG, the self-cleavage was determined as 0.04.

For CCGCCUCACACUGACAAUGCCGGUCCCAAGCCCGGAUAAAAGUGGAGGGGGCGG, the self-cleavage came to 0.04.

On to CCGCCUCACACUGCCAAUGCCGGUCCAAAGCCCGGAUAAAAGUGGAGGGGGCGG, for which the self-cleavage is 0.06.

Regarding CCGCCUCACACUGCCAAUGCCGGUCCUAAGCCCGGAUAAAAGUGGAGGGGGCGG, the self-cleavage is 0.03.

Take CCGCCUCACACUGCCAAUGCCGGUCCGAAGCCCGGAUAAAAGUGGAGGGGGCGG: the self-cleavage turned out to be 0.02.

On to CCGCCUCACACUGCCAAUGACGGUCCCAAGCCCGGAUAAAAGUGGAGGGGGCGG, for which the self-cleavage amounted to 0.06.

For CCGCCUCACACUGCCAAUGUCGGUCCCAAGCCCGGAUAAAAGUGGAGGGGGCGG, the self-cleavage worked out at 0.06.

For CCGCCUCACACUGCCAAUGGCGGUCCCAAGCCCGGAUAAAAGUGGAGGGGGCGG, the self-cleavage turned out to be 0.01.

Turning to CCGCCUCACACUGCCAAUGCCGGUACCAAGCCCGGAUAAAAGUGGAGGGGGCGG, the self-cleavage came out at 0.05.

Take CCGCCUCACACUGCCAAUGCCGGUUCCAAGCCCGGAUAAAAGUGGAGGGGGCGG: the self-cleavage amounted to 0.04.

Turning to CCGCCUCACACUGCCAAUGCCGGUGCCAAGCCCGGAUAAAAGUGGAGGGGGCGG, the self-cleavage turned out to be 0.02.

On to CCGCCUCACACUGCCAAUGCCGGUCCCAAGCCCGGAUAAAAGUGGAGGGGGCGG, for which the self-cleavage was found to be 0.04.

Consider CCGCCUCACACUGCCAAUGCCGGUCCCAAGCCAGGAUAAAAGUGGAGGGGGCGG, for which the self-cleavage was determined as 0.05.

In the case of CCGCCUCACACUGCCAAUGCCGGUCCCAAGCCGGGAUAAAAGUGGAGGGGGCGG, the self-cleavage is 0.02.

Consider CCGCCUCACACUGCCAAUGCCGGUCCCAAGCCUGGAUAAAAGUGGAGGGGGCGG, for which the self-cleavage was found to be 0.04.

For CCGCCUCACACUACCAAUGCCGGUCCCAAGCCCGGAUAAAAGUGGAGGGGGCGG, the self-cleavage is 0.02.

On to CCGCCUCACACUUCCAAUGCCGGUCCCAAGCCCGGAUAAAAGUGGAGGGGGCGG, for which the self-cleavage was 0.01.

With CCGCCUCACACUCCCAAUGCCGGUCCCAAGCCCGGAUAAAAGUGGAGGGGGCGG, the self-cleavage turned out to be 0.02.

As for CCGCCUCUCACUGCCAAUGCCGGUCCCAAGCCCGGAUAAAAGUGGAGGGGGCGG, the self-cleavage stood at 0.06.

CCGCCUCCCACUGCCAAUGCCGGUCCCAAGCCCGGAUAAAAGUGGAGGGGGCGG: the self-cleavage turned out to be 0.07.

As for CCGCCUCGCACUGCCAAUGCCGGUCCCAAGCCCGGAUAAAAGUGGAGGGGGCGG, the self-cleavage stood at 0.05.

Turning to CCGCCUCACACUGCCAAUGCCGGUCGCAAGCCCGGAUAAAAGUGGAGGGGGCGG, the self-cleavage was 0.02.

Consider CCGCCUCACACUGCCAAUGCCGGUCUCAAGCCCGGAUAAAAGUGGAGGGGGCGG, for which the self-cleavage is 0.05.

Turning to CCGCCUCACACUGCCAAUGCCGGUCACAAGCCCGGAUAAAAGUGGAGGGGGCGG, the self-cleavage came to 0.03.

In the case of CCGCCUCACACUGCCAAUGCCGGUCCCAAGCUCGGAUAAAAGUGGAGGGGGCGG, the self-cleavage was 0.02.

In the case of CCGCCUCACACUGCCAAUGCCGGUCCCAAGCACGGAUAAAAGUGGAGGGGGCGG, the self-cleavage came to 0.04.

In the case of CCGCCUCACACUGCCAAUGCCGGUCCCAAGCGCGGAUAAAAGUGGAGGGGGCGG, the self-cleavage worked out at 0.02.

Regarding CCGCCUCACACUGCAAAUGCCGGUCCCAAGCCCGGAUAAAAGUGGAGGGGGCGG, the self-cleavage turned out to be 0.04.

For CCGCCUCACACUGCUAAUGCCGGUCCCAAGCCCGGAUAAAAGUGGAGGGGGCGG, the self-cleavage was 0.04.

For the variant CCGCCUCACACUGCGAAUGCCGGUCCCAAGCCCGGAUAAAAGUGGAGGGGGCGG, the self-cleavage worked out at 0.07.

On to CCGCCUCACACUGCCAAUGCUGGUCCCAAGCCCGGAUAAAAGUGGAGGGGGCGG, for which the self-cleavage stood at 0.04.

For CCGCCUCACACUGCCAAUGCAGGUCCCAAGCCCGGAUAAAAGUGGAGGGGGCGG, the self-cleavage was 0.06.

As to CCGCCUCACACUGCCAAUGCGGGUCCCAAGCCCGGAUAAAAGUGGAGGGGGCGG, the self-cleavage was determined as 0.01.

Take CCGCCUCACACUGCCAAUUCCGGUCCCAAGCCCGGAUAAAAGUGGAGGGGGCGG: the self-cleavage is 0.03.

In the case of CCGCCUCACACUGCCAAUCCCGGUCCCAAGCCCGGAUAAAAGUGGAGGGGGCGG, the self-cleavage worked out at 0.02.

With CCGCCUCACACUGCCAAUACCGGUCCCAAGCCCGGAUAAAAGUGGAGGGGGCGG, the self-cleavage was found to be 0.05.
